In publication PMC6740333 (Bioconjugate chemistry, 2018):
Read-outs that look alike come from different tables or passages of the source.

Experiments:
[1] = Dispersion stability of surfactant-stabilized GNRs at high ionic strength; format: physicochemical; details: 1 M NaCl
Outline: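 Citrate-stabilized gold nanorods were centrifuged and redispersed twice in 0.1 M NaCl containing millimolar zwitterionic sulfobetaine surfactant. Ionic strength was then raised with brine to 0.5 or 1.0 M. Dispersion stability was followed as retention of optical density, measured by absorbance spectrophotometry, after one day and one week.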

HepaRG cells = assay: Cell viability assay; format: cell-based, human
Outline: (§1)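 HepaRG, MDCK (canine kidney) or LLC-PK1 (pig kidney) cells were grown at 37°C, 5% CO2 in RPMI 1640 with 10% FBS, 1% glutamine and 1% penicillin–streptomycin. Cells were exposed for 24 h at 37°C to serial dilutions of sulfobetaine surfactant in medium (final-volume concentrations). MTT (0.5%) was added for 4 h, formazan was dissolved in DMSO 16 h in the dark, and A590 was read against medium-only controls. Triplicate.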

MDCK cells = assay: Cell viability assay; format: cell-based, canine; details: read-out: Cell viability IC50, MTT, mean of triplicate
Outline: as §1

SKOV-3 cells = assay: Cell viability assay; format: cell-based; details: Homo sapiens, SK-OV-3, 24 h, read-out: Cell viability IC50
Outline: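 SKOV-3 cells in folate-free RPMI 1640 (10% FBS, 1% penicillin–streptomycin) were seeded at 5,000 cells/100 μL and preincubated 24 h at 37°C, 5% CO2. Serial dilutions in medium (final-volume concentrations) were added for 24 h at 37°C. MTT (0.5%) was then added for 4 h, followed by DMSO solubilization 16 h at 25°C in the dark. A590 was normalized to medium-only cells. Triplicate.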

LLC-PK1 cells = assay: Cell viability assay; format: cell-based, pig; details: read-out: Cell viability IC50; LLC-PK1, MTT, mean of triplicate
Outline: as §1

[2] = read-out: Cell viability IC50, MTT, mean of triplicate

Row | retention of optical density of stabilized GNRs ([1]; after one day) | retention of optical density of stabilized GNRs ([1]; after one week) [%] | Compound | IC50 (HepaRG cells; [2]) [µM] | IC50 (MDCK cells) [µM] | IC50 (HepaRG cells; Homo sapiens, read-out: Cell viability IC50) [µM] | IC50 (SKOV-3 cells) [µM] | IC50 (LLC-PK1 cells) [µM]
1 | over 90% | 80 | CCCCCCCCCCCCCCCCCC[N+](C)(C)CCCS(=O)(=O)[O-] [C18-SB, 3-(N,N-dimethyloctadecylammonio)sulfopropyl betaine] | 52 | 56 | – | – | –
2 | over 90% | 80 | CCCCCCCC/C=C\CCCCCCCC[N+](C)(C)CCCS(=O)(=O)[O-] [OSB, oleylsulfobetaine] | 32 | 42 | – | – | 62

More lines, now with the values behind:

Row | Compound | retention of optical density of stabilized GNRs ([1]; after one day) | retention of optical density of stabilized GNRs ([1]; after one week) [%] | IC50 (HepaRG cells; [2]) [µM] | IC50 (MDCK cells) [µM] | IC50 (HepaRG cells; Homo sapiens, read-out: Cell viability IC50) [µM] | IC50 (SKOV-3 cells) [µM] | IC50 (LLC-PK1 cells) [µM]
3 | CCCCCCCCCCCCCC(=O)NCCC[N+](C)(C)CCCS(=O)(=O)[O-] [ASB-14] | over 90% | 80 | 105 | 120 | – | – | –
4 | CCCCCCCCCCCCCCCC(=O)NCCC[N+](C)(C)CCCS(=O)(=O)[O-] [ASB-16] | over 90% | 80 | 58 | 81 | – | – | –
5 | CCCCCCCCCCCCCCCC[N+](C)(C)C [CTAB, cetyltrimethylammonium bromide] | – | – | – | – | 8 | 8 | –
